Experimental data taken from publication PMC3328361 (The Journal of Experimental Medicine, 2012).

Tests used:
[1] = tested on: differentiated SH-SY5Y cells; assay: 3-NT levels in cell media by ELISA after SIN-1; format: cell-based, human; settings: 40 µM pretreatment before SIN-1
Method in brief: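 Human SH-SY5Y cells were differentiated with 10 µM retinoic acid in 1.5% FCS medium for 3 d, then given fresh medium for another 3 d. Cells were preincubated with test compound (10, 20, 40 µM) for 5 min, then exposed to 3 mM SIN-1 for 90 min. Media were coated in pH 9.6 carbonate buffer for ELISA at 22°C: rabbit […] 1:2000, HRP secondary, TMB, A450.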

[2] = tested on: hA53T tg mice lesioned with MPTP; assay: Pole test, MPTP-lesioned hA53T tg mice; format: in vivo
Method in brief: (§1)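 Oral gavage of 15 or 30 mg/kg test compound or suspension vehicle began 1 d post-lesion. Saline sham-lesioned controls received vehicle. Pole test (Tturn, Ttotal) was run after 19 d of treatment.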

[3] = tested on: MPTP-lesioned C57BL/6 mice; assay: Pole test, MPTP-lesioned wild-type mice; format: in vivo
Method in brief: as §1

α-synuclein [4] = target: T1, α-synuclein (Homo sapiens, UniProt P37840); assay: α-Synuclein amyloid fibril formation; format: biochemical; settings: unpublished data
[5] = Overt toxicity observation in animal studies; format: in vivo; settings: studies of this paper and a longer term 12-mo trial in wild-type animals
[6] = tested on: hA53T α-synuclein tg mice; assay: Pole test, hA53T α-synuclein tg mice; format: in vivo; settings: 30 mg/kg
α-synuclein [7] = assay: α-Synuclein levels in SNpc, MPTP-lesioned hA53T α-synuclein tg mice; format: in vivo
Method in brief: (§2)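 MPTP lesion: four i.p. doses of 10 mg/kg at 2-h intervals. Test compound (15 or 30 mg/kg) or vehicle was given by oral gavage from the next day for 21 d. Brain homogenate (~20 µg) was reduced, heated to 90°C for 5 min, run on 10% SDS-PAGE and blotted to nitrocellulose. Densitometry was normalised to GAPDH or β-actin and expressed as percentage of vehicle.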

[8] = Rat pharmacokinetic study; format: in vivo, Sprague Dawley rats
Method in brief: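 Fasted male Sprague Dawley rats (6–8 wk, ~280 g) received 20 mg/kg by oral gavage as a 6 mg/ml suspension (n = 3). Another group (n = 3) got 5 mg/kg by i.v. jugular-cannula infusion at 0.05 ml/min, as a 3 mg/ml solution in 20% DMSO/80% propylene glycol. Serial blood was taken to 24 h; plasma was acetonitrile-precipitated and analysed by LC-MS.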

SNCA = SNCA gene expression by qPCR, MPTP-lesioned WT mice; format: in vivo
α-synuclein [9] = target: T1, α-synuclein; assay: 2D [1H,15N] HSQC NMR titration of 15N-labeled α-synuclein; format: binding; settings: increasing concentrations titrated in
α-synuclein [10] = assay: α-Synuclein levels in SNpc, MPTP-lesioned wild-type mice; format: in vivo
Method in brief: as §2

[11] = tested on: differentiated SH-SY5Y cells; assay: MTS cell viability, SIN-1–induced toxicity; format: cell-based, human; settings: added to cell culture 5 min after SIN-1; unpublished data
[12] = Time-dependent degradation of ONOO^− monitored by UV-visible spectroscopy; format: biochemical; settings: Cu^II(atsm) at 10 µM; ONOO^− in high pH solution (alone 53 ± 3 min)
[13] = tested on: hA53T α-synuclein tg mice; assay: Y-maze test, hA53T tg mice; format: in vivo; settings: 30 mg/kg, vehicle-treated 30%
synaptophysin = assay: Synaptophysin levels in striatum of hA53T tg mice; format: in vivo; settings: 30 mg/kg
Method in brief: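 hA53T tg mice, 7 mo old, were given 30 mg/kg or vehicle by oral gavage for 20 d. Striatal homogenate (~20 µg) was reduced with β-mercaptoethanol, heated to 90°C for 5 min, run on 10% SDS-PAGE and blotted to nitrocellulose. Synaptophysin densitometry was normalised to GAPDH or β-actin and expressed as percentage of vehicle.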

VMAT2 [14] = assay: VMAT2 levels in MPTP-lesioned mice; format: in vivo; settings: for increase in VMAT2 levels: 3–4-mo-old MPTP-lesioned mice
Method in brief: as §2

α-synuclein [15] = assay: α-Synuclein levels, hA53T α-synuclein tg mice not MPTP-lesioned; format: in vivo; settings: unpublished data
VMAT2 [16] = assay: VMAT2 microPET imaging with 18F-AV133, MPTP-lesioned 18-mo-old mice; format: in vivo; settings: 18 mo MPTP-lesioned mice, 30 mg/kg
Method in brief: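 Female B6C3H x HeJ mice, 18 mo old, had baseline VMAT2 microPET: 500 µCi 18F-AV-133 by tail vein, imaged for 30 min. They were then lesioned with 4 × 10 mg/kg MPTP. Treatment at 30 mg/kg or vehicle began the following day and ran 21 d, after which microPET imaging was repeated.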

[17] = Mouse pharmacokinetic and brain uptake study; format: in vivo, C57BL/6 mice
Method in brief: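 Male C57BL/6 mice, 11 wk old, got a single 30 mg/kg oral gavage dose (7.5 mg/ml suspension in standard suspension vehicle). Plasma and brain were sampled at time points up to 24 h, n = 3 per point, under pentobarbitone anaesthesia. Samples were acetonitrile-precipitated and quantified against matrix-matched standards. Quantitation limits: 5 ng/ml plasma, 10 ng/g brain. Brain/plasma ratio taken from AUC0-6h.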

[18] = tested on: hA53T tg mice lesioned with MPTP; assay: Stereological SNpc neuron counts, MPTP-lesioned hA53T tg mice; format: in vivo; settings: 30 mg/kg
Method in brief: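 MPTP was given i.p. as four 10 mg/kg doses at 2-h intervals. Groups: 4-mo-old female C57BL/6 mice and 7-mo-old hA53T α-synuclein tg mice, equal sexes. From 1 d post-lesion, mice got 15 or 30 mg/kg test compound or suspension vehicle by oral gavage for […]; saline sham-lesioned controls got vehicle. Perfused brains, right hemisphere fixed in 4% paraformaldehyde; Nissl-stained SNpc counted stereologically (45 × 35 µm frame).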

[19] = tested on: 6-OHDA-lesioned C57BL/6 mice; assay: Amphetamine-induced rotation, 6-OHDA model; format: in vivo; settings: 30 mg/kg, 6-OHDA-lesioned mice
Method in brief: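 Partial 6-OHDA lesion: 2 µl injected into the right substantia nigra of 2-mo-old C57BL/6 mice, 3.0 mm AP, 1.1 mm lateral, 4.7 mm DV from bregma. Amphetamine-induced rotation was tested 3 d post-lesion, before dosing, to confirm lesion size. Mice were randomised to test compound or vehicle for 18 d, then rotation was retested.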

[20] = tested on: MPTP-lesioned C57BL/6 mice; assay: Stereological SNpc neuron counts, MPTP-lesioned wild-type mice; format: in vivo; settings: for increase in number of SNpc neurons vs vehicle-treated MPTP-lesioned mice: started 1 d after lesion, 20 d
[21] = tested on: hA53T α-synuclein tg mice; assay: Novel object recognition; format: in vivo; settings: 30 mg/kg for 20 d
Method in brief: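 hA53T α-synuclein tg mice, 7 mo old, equal sexes, received 30 mg/kg test compound or vehicle by oral gavage for 20 d. Novel object test with Lego blocks: 10-min training with two objects, 1-h delay, then one familiar object replaced by a novel 1.5 × 1.5 × 2.0 cm object. Index = time with novel object / time with familiar object.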

[22] = tested on: low copy mice overexpressing human G93A SOD1; settings: ref Soon et al., 2011, cited from earlier work
MPTP-lesioned mice = assay: Dopamine measurement of mouse striatum; format: in vivo; settings: 30 mg/kg
Method in brief: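 MPTP lesion: four i.p. doses of 10 mg/kg at 2-h intervals. Starting the next day, mice received 30 mg/kg test compound or suspension vehicle by oral gavage. Right striatum was homogenised by pulse sonication in 0.4 M perchloric acid with 0.15% sodium metabisulfite and 0.05% EDTA disodium salt for dopamine measurement.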

[23] = tested on: 6-OHDA-lesioned C57BL/6 mice; assay: Stereological SNpc neuron counts, 6-OHDA-lesioned mice; format: in vivo; settings: 30 mg/kg, started 3 d after 6-OHDA lesion, 20 d
Method in brief: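 6-OHDA lesion in the right substantia nigra of 2-mo-old C57BL/6 mice; dosing started 3 d post-lesion. Mice were perfused with cold PBS. The right hemisphere was fixed overnight in 4% paraformaldehyde in 0.1 M phosphate buffer at 4°C. Nissl-stained SNpc neurons were counted stereologically with an unbiased 45 µm × 35 µm counting frame.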

[24] = tested on: hA53T α-synuclein tg mice; assay: Stereological nigral cell counts, hA53T α-synuclein tg mice; format: in vivo; settings: 30 mg/kg, 20 d
Method in brief: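 hA53T α-synuclein tg mice and C57BL/6 x C3H background controls, 7 mo old, equal sexes, received 30 mg/kg test compound or suspension vehicle by oral gavage for 20 d. The right hemisphere of PBS-perfused brains was fixed overnight in 4% paraformaldehyde at 4°C. Nissl-stained nigral neurons were counted stereologically using a 45 µm × 35 µm unbiased counting frame.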

TH = TH levels in SNpc of MPTP-lesioned mice; format: in vivo
Method in brief: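 MPTP lesion: four i.p. doses of 10 mg/kg at 2-h intervals; 15 or 30 mg/kg oral gavage from the next day. For TH immunostaining, 30 µm coronal SNpc sections were post-fixed in 4% PFA and boiled in citrate buffer (pH 6.0). They were blocked with normal goat serum and incubated overnight at room temperature with rabbit anti-TH 1:3000, then HRP secondary for 2 h and DAB. Western blots were normalised to GAPDH or β-actin.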

[25] = single oral 20 mg/kg, male Sprague Dawley rats
[26] = single oral 30 mg/kg, C57BL/6 mice

CN=C([S-])N/N=C(C)/C(C)=N/NC([S-])=NC.[Cu+2] [Cu^II(atsm), copper(II)diacetylbis(N(4)-methylthiosemicarbazonato)]
reduction in nitrotyrosine (3-NT) levels [1]: 51%
improvement in Ttotal [2]: 37%
improvement in Tturn [2]: 49%
Tturn (pole test) ([2]; vehicle 2.4 ± 0.4 s): 1.2 ± 0.1 s
Ttotal (pole test) ([2]; vehicle 6.1 ± 0.8 s): 3.9 ± 0.2 s
decrease of Tturn and Ttotal times ([3]; 15 mg/kg): did not reach statistical significance
faster Ttotal (pole test) vs MPTP-lesioned vehicle ([3]; 30 mg/kg): 2.2 s
faster Tturn (pole test) vs MPTP-lesioned vehicle ([3]; 30 mg/kg): 1.5 s
effect on motor performance of nonlesioned wild-type mice ([3]; nonlesioned wild-type mice): no effect
inhibition of formation of α-synuclein fibrils (α-synuclein [4]): did not inhibit the formation of α-synuclein fibrils
overt toxicity [5]: No overt toxicity
improvement in Ttotal times [6]: not statistically significant
Tturn (pole test) ([6]; vehicle 3.9 ± 0.5 s): 1.1 ± 0.3 s
reduction in α-synuclein monomer levels (α-synuclein [7]; MPTP-lesioned hA53T tg mice): 12%
α-synuclein dimers, % of control-treated (α-synuclein [7]; MPTP-lesioned hA53T α-synuclein tg mice): 83%
apparent oral bioavailability ([8]; oral 20 mg/kg vs intravenous 5 mg/kg, rats): 53 ± 5%
Tmax [8, 25]: 10 h
elimination half-life [8, 25]: 3.1 ± 0.4 h
Cmax ([8]; single oral 20 mg/kg, male Sprague Dawley rats, plasma): 488.1 ± 67.0 ng/mL
SNCA gene regulation (qPCR) (SNCA): recovered to levels of unlesioned WT mice
direct interaction between α-synuclein and compound (HSQC spectra) (α-synuclein [9]): no direct interaction
α-synuclein dimers, % of control-treated (α-synuclein [10]): 76%
α-synuclein monomer levels (α-synuclein [10]): no changes
protective effect in posttreatment paradigm [11]: no protective effect was observed
ONOO^− half-life [12]: ~0.193 ± 0.0083 h
mean novel arm entries (Y-maze) [13]: 42%
increase in synaptophysin levels vs vehicle-treated tg mice (synaptophysin): 31%
increase in VMAT2 levels (VMAT2 [14]; 15 mg/kg): 13%
increase in VMAT2 levels (VMAT2 [14]; 30 mg/kg): 12%
VMAT2 transcripts (qPCR, SNpc) (VMAT2 [14]; MPTP-lesioned animals): levels were restored to those similar to the wild-type animals
increase in VMAT2 protein levels in striatum (Western blot) (VMAT2 [14]; older (18 mo) MPTP-lesioned mice): 60%
α-synuclein levels vs vehicle treatment (α-synuclein [15]): did not lead to any significant differences
increase in 18F-AV133 ligand binding vs vehicle control lesioned mice (VMAT2 [16]): 142%
maximum concentration of the compound in the brain ([17]; based on Cmax levels, oral 30 mg/kg mice): ~0.6 µM
brain Cmax [17, 26]: 198 ± 61 ng/mL
brain Tmax [17, 26]: 2 h
brain/plasma ratio (AUC0-6h) [17, 26]: 0.32
plasma Cmax [17, 26]: 591 ± 203 ng/mL
plasma Tmax [17, 26]: 1 h
apparent elimination half-life ([17]; single oral 30 mg/kg, C57BL/6 mice, plasma): ~3.3 h
increase of SNpc neurons [18]: 15%
reduction in amphetamine-induced rotational behavior vs controls [19]: 45%
increase in number of SNpc neurons vs vehicle-treated MPTP-lesioned mice ([20]; 15 mg/kg oral gavage): 43%
increase in number of SNpc neurons vs vehicle-treated MPTP-lesioned mice ([20]; 30 mg/kg oral gavage): 61%
effect on cell numbers of nonlesioned wild-type mice ([20]; nonlesioned wild-type mice): no effect
increase in interactions with the novel object vs vehicle-treated mice [21]: 73%
motor phenotype in ALS tg mouse model ([22]; pre- and postsymptomatic treatment regimes): successful in rescuing the motor phenotype
survival in ALS tg mouse model [22]: increased survival rates
increase in dopamine levels vs untreated MPTP-lesioned animals (MPTP-lesioned mice): 122%
increase in number of SNpc dopaminergic neurons [23]: 26%
increase in total nigral cells [24]: 14%
TH mRNA transcript levels (qPCR, SNpc) (TH): rescued
increase in TH levels (Western blot) (TH; 15 mg/kg): 42%
increase in TH levels (Western blot) (TH; 30 mg/kg): 45%
immunostaining of TH in SNpc (TH; either 15 or 30 mg/kg): increased immunostaining
